Screening data deposited in PubChem BioAssay by several laboratories.
MC4R ag barr = agonists of human melanocortin 4 receptor (MC4R) beta-arrestin | U2OS MC4R beta-arrestin complementation, luminescence; percent of melanotan II response, DMSO zero | activation, % at 8.9 µM | 0.98% of 360,000 active | AID 540308 | P32245;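 active = activation above a per-plate cutoff, the mean activation of sample wells on that plate plus 3 SD, cut at about 8% in these data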
Target sequence (P32245 whole entry, looked up): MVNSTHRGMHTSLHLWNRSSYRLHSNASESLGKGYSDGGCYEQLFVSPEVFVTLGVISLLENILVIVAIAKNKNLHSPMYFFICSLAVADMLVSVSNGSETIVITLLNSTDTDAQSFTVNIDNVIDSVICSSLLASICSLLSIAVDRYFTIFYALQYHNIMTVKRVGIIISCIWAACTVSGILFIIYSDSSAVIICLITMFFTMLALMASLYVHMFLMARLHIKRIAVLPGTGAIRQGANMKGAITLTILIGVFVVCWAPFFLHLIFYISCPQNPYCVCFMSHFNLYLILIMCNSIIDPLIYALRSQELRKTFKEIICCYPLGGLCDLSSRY
GalR3 antagonist = blocks the human galanin receptor 3; O60755; HEK293 GalR3-CNG cAMP membrane potential fluorescence; galR3 body fused to GalR1 C-terminus; inhibition, % at 3 µM; 0.44% of 360,000 active;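 active = inhibition above the screen-wide average plus 3 SD, cut at about 13% in these data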;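 note: forskolin and galanin both at EC90 stimulate the cells; cAMP rise reported by CNG channel membrane potential dye signal; 0% = forskolin plus galanin with DMSO and 100% = forskolin alone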
Target sequence (O60755 1-299 limits assumed): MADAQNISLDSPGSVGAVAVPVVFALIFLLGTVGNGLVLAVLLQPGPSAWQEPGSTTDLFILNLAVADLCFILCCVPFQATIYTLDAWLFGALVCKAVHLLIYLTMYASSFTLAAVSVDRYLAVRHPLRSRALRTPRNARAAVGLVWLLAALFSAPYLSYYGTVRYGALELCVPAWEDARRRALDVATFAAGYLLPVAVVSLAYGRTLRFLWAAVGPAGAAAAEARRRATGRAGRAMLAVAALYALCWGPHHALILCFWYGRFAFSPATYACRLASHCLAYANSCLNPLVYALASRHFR
TAG inh = inhibitors of triacylglycerol accumulation; H9c2 cells, Nile Red lipid (TAG) fluorescence; cells loaded with 200 µM oleic acid; inhibition, % at 12.5 µM; 0.66% of 230,000 active; AID 651582;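 active = pattern-corrected inhibition of lipid staining of at least 50% with the nuclear-stain viability signal not falling by more than 50%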;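 note: 0% = DMSO wells and 100% = triacsin C control wells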
MC4R antagonist = human MC4R antagonism in cAMP assay. MC4R-expressing cells, MTII-stimulated cAMP, LANCE TR-FRET. inhibition, % at 6.5 µM. 0.48% of 360,000 active. AID 540295;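 active = inhibition above its plate's cutoff, the mean of tested wells on that plate plus 3 SD, cut at about 29% in these data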;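 note: 0% = Melanotan II alone and 100% = Melanotan II plus saturating MCL0020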
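system = U2OS cells with stable human MC4R expression | also added = Melanotan II challenge after compound preincubation | dosing = one concentration, 6.5 µM nominal | incubation = compound 30 min, challenge 1 h, detection 1 h | measured by = TR-FRET with Eu-cAMP and labeled anti-cAMP, 671 nm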
Efflux pump mplx = inhibitors of Candida antifungal efflux pumps expressed in yeast | S. cerevisiae Candida pump triplex, Nile Red efflux | inhibition, % at 10 µM | 0.44% of 330,000 active | AID 485275;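 active = plate passing quality check with inhibition over a set limit, or well fluorescence over plate mean plus 4 SD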;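 note: Nile Red retained in pooled yeast measured as flow cytometry median fluorescence; 0% = buffer negative control and 100% = Enniatin B positive control; higher means more Nile Red kept so more efflux inhibition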
Calb FLC = C. albicans growth modulation with fluconazole. AID 1979. 0.57% of 300,000 active. C. albicans CaCi-2 + fluconazole, Alamar Blue growth, 48 h. growth inhibition, % (concentration not given with the values);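 active = growth inhibition above about 58% in most replicates, limit read from the data, passing the limit was not always enough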;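 note: all wells also contain fluconazole at 8 µg/ml as a sub-toxic cotreatment; 0% = median of DMSO wells and 100% = median of geldanamycin control wells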
GalR3 antag conf = confirmation of human galanin receptor 3 antagonists | shares compounds with GalR3 antagonist | HEK293 GalR3 CNG cAMP biosensor, membrane potential fluorescence; galR3 fused to GalR1 carboxy tail; challenged with forskolin and galanin at EC90 | inhibition, % at 3 µM | 59% of 1,600 active | AID 652245;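 active = inhibition above the primary screen's cutoff, the mean inhibition of all screened compounds plus 3 SD, cut at about 13% in these data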;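 note: 0% = forskolin plus galanin and 100% = forskolin alone with DMSO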
CNG parental = parental cell agonism counter-screen for GalR3 antagonists; shares compounds with GalR3 antagonist; HEK293-CNG parental cells, cAMP membrane potential fluorescence; normalised: DMSO wells 0%, forskolin wells 100%; activation, % at 3 µM; 10% of 1,600 active; AID 652268; in the data active = activation above about 1.3%
The depositor's hits bear a star; ? = inconclusive; . = no result given. In the library only some 2.9% were active in any assay of this set; here they are far more common.

SMILES	MC4R ag barr	GalR3 antagonist	TAG inh	MC4R antagonist	Efflux pump mplx	Calb FLC	GalR3 antag conf	CNG parental
CCCCOCCCNC(=O)C[C@@H]1C[C@@]2(C(=O)OC)CCCCC=C2N(CCc2ccc(OC)c(OC)c2)C1=O	.	-5	.	.	.	.	.	.
Cc1ccc(Oc2ccccc2NC(=O)CSCC(=O)Nc2cc(C)on2)cc1	-2	84*	6	15	0	?	68*	0
CCCCN(Cc1cccs1)S(=O)(=O)c1ccc(-c2ccc(=O)[nH]n2)s1	-2	22*	.	3	0	-2	24*	0
O=C(CCCN1C(=O)/C(=C/c2ccccc2Cl)SC1=S)NNC(=O)c1cccnc1	-3	3	1	-5	0	8	.	.
Cc1ccc(S(=O)(=O)N2CCCc3nc(C)c(C)cc32)cc1	.	-1	.	.	.	.	.	.
COc1ccc(S(=O)(=O)N2CC=C(c3ccccc3)CC2)cc1OC	1	-6	0	15	.	.	.	.
CCCc1ccc(Oc2cc(C)nc(N3CCOCC3)n2)cc1	-1	15*	-19	2	0	2	9	0
COC(=O)[C@]12CCCCC=C1N(CCC1=CCCCC1)C(=O)[C@H](CC(=O)NCc1ccccc1)C2	.	-5	.	.	.	.	.	.
CC(C)(C)C(=O)C(C(c1ccccc1)N1CCOCC1)N1CCOCC1 (stereo not given)	1	-4	10	5	.	.	.	.
Cc1[nH]nc(C(F)(F)F)c1N=NN1CCOCC1	-1	-4	44	-2	.	.	.	.
CSc1ccc(/C=C(\C#N)C(=O)NC2CCCCC2C)cc1 (stereo not given)	-1	-5	.	-4	-6	2	.	.
COc1ccc(Nc2cc3n(c(=O)n2)CCc2cc(OC)c(OC)cc2-3)c(C)c1	-2	40*	.	-43	0	-4	72*	0
COCCCn1c(=O)c2ccccc2n(Cc2ccc(C)cc2)c1=O	0	-7	-5	14	0	7	.	.
COc1cc2c(cc1OC)-c1cc(Nc3ccccc3Br)nc(=O)n1CC2	-1	49*	.	-20	0	-3	61*	1
O=[N+]([O-])c1ccc(NC(=S)N/C(=N/CS(=O)(=O)c2ccccc2)c2ccccc2)cc1	0	13*	-3	4	0	-3	7	1
CCC(=O)c1ccc(OCC(O)Cn2c(C)nc3ccccc32)cc1 (stereo not given)	1	56*	-75	3	0	.	7	0
CCOc1cccc(Nc2cc3n(c(=O)n2)CCc2cc(OC)c(OC)cc2-3)c1	-1	16*	.	-29	0	4	56*	0
Cc1ccc(C)c(S(=O)(=O)N2CCN(C(=O)[C@H](Cc3ccccc3)NC(=O)c3ccco3)CC2)c1	-1	-3	-1	4	0	.	.	.
O=S(=O)(Nc1nc2ccccc2nc1NCC1CCCO1)c1cc(Cl)ccc1Cl (stereo not given)	-3	15*	5	5	0	22	1	0
c1ccc(CN2CCC(Nc3ncnc4sccc34)CC2)cc1	2	3	-6	3	0	-30	.	.
COc1ccc(C(O)c2nc3ccccc3n2C)cc1OC (stereo not given)	1	95*	.	-27	0	-21	33*	0
C[C@H]1CN([C@@H](C)CO)C(=O)CCCn2cc(nn2)CO[C@@H]1CN(C)C(=O)Nc1ccc(-c2cccs2)cc1	.	-7	.	.	.	.	.	.
CCN(CC)S(=O)(=O)c1ccc(NC(=O)c2ccc(N(C)S(C)(=O)=O)cc2)cc1	-1	103*	8	6	0	-6	104*	0
c1ccc(CCNc2ccnc3cc4ccccc4cc23)cc1	17*	19*	104*	-11	.	65	-7	3.3*
COc1ccc(NS(=O)(=O)c2ccc(C)c(C(=O)OC(C)C(=O)N3CCOCC3)c2)cc1 (stereo not given)	-4	-5	-5	9	0	1	.	.
SMILES	MC4R ag barr	GalR3 antagonist	TAG inh	MC4R antagonist	Efflux pump mplx	Calb FLC	GalR3 antag conf	CNG parental
O=C(NN(Cc1ccccc1)Cc1ccccc1)c1ccccc1	-2	-8	-11	11	.	.	.	.
Cc1cc(Cl)c(S(=O)(=O)NC2CCCC2)cc1OCC(=O)NC1CCCCC1	-1	66*	-7	3	0	-20	47*	0
Cc1ccccc1NC(=O)C(C)OC(=O)CCC(=O)c1ccccc1 (stereo not given)	1	3	10	-2	.	.	.	.
CCOC(=O)C1=CCN(S(=O)(=O)c2ccccc2F)C1c1ccc(Br)cc1 (stereo not given)	.	-6	.	.	.	.	.	.
NC(=S)N/N=C/c1ccccc1	0	2	.	3	2	9	.	.
Cc1cc(-n2c(C)cc(C(=O)CSc3ncnc4ccccc34)c2C)no1	4	91*	-82	1	0	0	3	0
O=C(/C=C/c1cccs1)N1CCC2(CC1)Oc1ccc(Cl)cc1C(=O)C21CC(c2ccc(Cl)cc2)=NO1 (stereo not given)	-1	-2	18	0	0	-4	.	.
CCOC(=O)C1CCN(C2CCN(Cc3nc(-c4ccccc4)no3)CC2)CC1	0	13*	2	0	0	-25	0	0
O=C1c2cc([N+](=O)[O-])ccc2-c2cc(Cl)c(NC(=O)C(F)(F)F)cc21	-1	-3	-13	-3	.	.	.	.
Cc1cc(=O)[nH]c(SCC(=O)c2ccc3c(c2)NC(=O)CO3)n1	-1	15*	11	20	0	0	0	0
O=C(Nc1ccccc1O)C(c1ccccc1)c1ccccc1	1	55*	.	-1	0	0	92*	-2
CC(C)(C)NC(=O)C1(C)CCC(=O)N1CC(F)(F)F (stereo not given)	.	-5	.	.	.	.	.	.
COc1ccccc1CC(=O)Nc1ccc(-c2noc(COc3cccc(C)c3C)n2)cc1	-1	0	37	19	1	-4	.	.
Cc1sc2ncnc(NCCc3ccc(S(N)(=O)=O)cc3)c2c1C	0	59*	.	4	0	?	109*	0
N#C/C(=C/C1=C(N2CCOCC2)C(=C/c2ccc(Cl)cc2)/CC1)C(=O)Nc1ccccc1F	-1	0	-20	3	.	.	.	.
Cc1ccc(S(=O)(=O)N2[C@@H](Cc3ccccc3)CO[C@H]2CC(=O)c2cccc3ccccc23)cc1	.	-4	.	.	.	.	.	.
